Data: the EternaBench riboswitch data

Tests used:
[1] = system: MS2 coat protein; experiment: apparent Kd, MS2 coat protein; higher = weaker binding; RNA-MaP array; tryptophan 2.4 mM where present
Method in brief: (§1)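 Stalled E. coli RNA polymerase produced the designs on Illumina sequencing-chip clusters. SNAP-549-labelled MS2 coat protein was added from 0.7 or 1.5 nM, doubling to 3 µM, without and then with constant ligand, in 100 mM Tris-HCl pH 7.5, 80 mM KCl, 4 mM MgCl2, BSA, DTT, yeast tRNA and Tween-20. The apparent Kd is the median of filtered per-cluster fits of green signal normalised to red-channel RNA signal and control-cluster median Fmax.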

[2] = system: MS2 coat protein; experiment: apparent Kd, MS2 coat protein; higher = weaker binding; RNA-MaP array; theophylline 2 mM where present
Method in brief: as §1

[3] = designed as: ON switch for tryptophan, no ligand
[4] = ligand present: tryptophan, designed as: ON switch for tryptophan
[5] = designed as: OFF switch for tryptophan, no ligand
[6] = ligand present: tryptophan, designed as: OFF switch for tryptophan
[7] = designed as: ON switch for theophylline, no ligand
[8] = ligand present: theophylline, designed as: ON switch for theophylline
[9] = designed as: OFF switch for theophylline, no ligand
[10] = ligand present: theophylline, designed as: OFF switch for theophylline

Sequence | apparent Kd [1, 3] [nM] | apparent Kd [1, 4] [nM] | apparent Kd [1, 5] [nM] | apparent Kd [1, 6] [nM] | also measured
GGAUUACGAAAGUAGUCCAUCAAGUUCGAGCGAGGACCGGUACGGCCGCCACUCGAACAUGAGGAUCACCCAUGUAGCGAAAGCU | 284 | 255 |  |  | 
CCGCACAUGAGGAUCACCCAUGUCCGGGUUCGAGGACCGGUACGGCCGCCACUCGGACAUGUGCGCCCUUCAUGCACUGUAUAAA | 129 | 60.9 |  |  | 
AGACUUCGCAUAGGAAAACUAUGUGAAGUCCGAGGACCGGUACGGCCGCCACUCGUCCUCAACAUGAGGAUCACCCAUGUAAUAA |  |  | 21.5 | 27.3 | 
AUAAUAAUACAUGAGGAUCACCCAUGUAUGCGAGGACCGGUACGGCCGCCACUCGACCUCAUGCAUACAUGAGGAUCACCCAUGU | 32.5 | 62 |  |  | 
CCUCAAUAGACGGCCGCCACUGAAACAUGCGGAUACAUGAGGAUCACCCAUGUGGGUGUGUUACGCAGGACCGGGUCAAGACCCG | 345 | 480 |  |  | 
CUGCUACAUACGGCCGCCACUUUAAACAUGAGGAUCACCCAUGUACGGAAGGGUGGUAAAUGUUAAAGGACCGGGUAUGUAGCAA |  |  | 176 | 45.1 | 
UACUUGCUGACGGCCGCCACUAGAACAUGAGGAUCACCCAUGUAAGUGGUUGGUUCAUGGGUGACUAGGACCGGGUCAGCAAGAU |  |  | 32.3 | 37.3 | 
AACAUGAGGAUCACCCAUGUGUCCUCGAAACGAGGACCGGUACGGCCGCCACUCGAAAGGUGUUGACGAAAAGUCAGCACCAAAA |  |  | 302 | 930 | 
UGCAUGAGGAUCGCCCGUGUCGAGCCGGUGCGAGGACCGGUACGGCCGCCACUCGAGACAUGAGGAUCACCCAUGUUGUGCGUGA |  |  | 56.5 | 91.4 | 
UAUAUAUAUCACGAACUGUGGUGUAUGUCCCGAGGACCGGUACGGCCGCCACUCGCGUGGUUCCACAUGAGGAUCACCCAUGUUG |  |  | 18.9 | 22.7 | 
GGUUACUCUACGGCCGCCACUGGGCAUGUAAAUAACAUGAGGAUCACCCAUGUGGAAUAAAAUUACAGGACCGGGUAGUGUAACC | 254 | 40.2 |  |  | 
CGAUAUGGGACGGCCGCCACUAUUAUGUAACAAAAUAAACAUGAGGAUCACCCAUGUACAUGGGAUAGGACCGGGUCCUAUAACG | 32.4 | 19.9 |  |  | 
UGCUAGUGAUCGGCCGCCACUGGCACCUUGAGGAUCCUGCUAAAGUACAUGAGGAUCACCCAUGUCAGGACCGGGAUCAUCAGUG |  |  | 10.4 | 10.5 | 
UGUCGGCGAAAGUUGGCGUGUCUUGCUGGUCGAGGACCGGUACGGCCGCCACUCGAUCCUUCGCACAUGAGGAUCACCCAUGUUG | 25.5 | 28.5 |  |  | 
AGAUUCGACACGGCCGCCACUCGUGCCGGAUUACCGAGUGUCGAACAUGAGGAUCACCCAUGUACGAGGACCGGGUGUUGAGUCU |  |  | 37.7 | 262 | 
AAAUUAUAGGCGGCCGCCACUAGAGUUAGGCUUAUGUACUGGGUAACAUGAGGAUCACCCAUGUAUAGGACCGGGCCAUAAUAAA | 53.5 | 52.6 |  |  | 
UAAACUACACAUGAGGAUCACCCAUGUGGCCGAGGACCGGUACGGCCGCCACUCGUGUGUUAAUAAAAGAACCGCAAAGUUCUUU | 277 | 75.9 |  |  | 
UCGAAUGCGGCGGCCGCCACUCGCGGAUAACGAUAGCUUAACAUGAGGAUCACCCAUGUGUCAUGGAGGACCGGGCCCAUACCGU | 22.7 | 21.1 |  |  | 
AGCCGCGUUCUUUCUUUCUUUCUAGCGGCACGAGGACCGGUACGGCCGCCACUCGCCCACAUGAGGAUCACCCAUGUAGUGGGUG |  |  | 18.8 | 80.6 | 
AGAUUCGACACGGCCGCCACUUGUGGUGGAUUAUCCAGUGUCGAACAUGAGGAUCACCCAUGUACAAGGACCGGGUGUUGAGUCU |  |  | 90.4 | 282 | 
GACCCAUGAGUUGCAAAAGCUCAUGGGUCGCGAGGACCGGUACGGCCGCCACUCGGCUGUACAUGAGGAUCACCCAUGUCAGGGU | 371 | 529 |  |  | 
CUCAUCCACGCGGCCGCCACUAUAUUGUGGUGUGAAUGUGUCGUAAUACAUGAGGAUCACCCAUGUAGGACCGGGCGUGGAUGAG |  |  | 20.1 | 32.9 | 
GCUAGGUCAUCGGCCGCCACUAACGACGGUUCCAACAUGAGGAUCACCCAUGUGCCACAUGCGCAUAGGACCGGGAUGACCUAGC | 33 | 21 |  |  | 
GGAUUCAACUCGGCCGCCACUGGUGAUCCUAAUGUACAUGAGGAUCACCCAUGUACAUGAGAAUACAGGACCGGGAGAUAAGCAA | 19.4 | 13.9 |  |  | 
AGCACUGUGACGGCCGCCACUACAUAUAGGGUGGUCAGGUUCAUAAUACAUGAGGAUCACCCAUGUAGGACCGGGUCUCAGUGCA |  |  | 12.5 | 14.4 | 
UAUCGAGGUACAUGAGGAUCACCCAUGUAUCGAGGACCGGUACGGCCGCCACUCGAUAAUGGCGGAUCGUUAGUCCUCUUCGAUA |  |  | 10.7 | 11.4 | 

Sequence | apparent Kd [1, 3] [nM] | apparent Kd [1, 4] [nM] | apparent Kd [1, 5] [nM] | apparent Kd [1, 6] [nM] | also measured
AACAUGAGGAUCACCCAUGUCCUCGUGUUCCGAGGACCGGUACGGCCGCCACUCGGUCCUCGCGAGGAUGGUCAAAGACUAUCCA | 97.4 | 170 |  |  | 
UCCUGCAGAGCGGCCGCCACUGUGUUGCGUGAGGAUGACCCAACAUGAGGAUCACCCAUGUUGUUUAGGACCGGGCUUGCCUCGA |  |  | 13.4 | 12.3 | 
ACAUGAGGAUCACCCAUGUACAUCACCCGACGAGGACCGGUACGGCCGCCACUCGGGUAUAUAUAUACAUCGGGUGAUUUUACGU | 18.5 | 18 |  |  | 
UUAUAAGUACCGGUCCUCAGAUCCUCAUGACGAGGACCGGUACGGCCGCCACUCGAAACAUGAGGAUCACCCAUGUAAUAAUACC |  |  | 37.5 | 29.1 | 
AUAUAUACAUGAGGAUCACCCAUGUUAUUUCGAGGACCGGUACGGCCGCCACUCGAUAGAGUAGAAGUAACAUGUGUUAGUUGAU | 22.3 | 47 |  |  | 
AAACAUGAGGAUCACCCAUGUAUACUUAGACGAGGACCGGUACGGCCGCCACUCGAACUUCAAGAUUUGGCGGAAAAUGUAUGUA |  |  | 11.3 | 12.9 | 
AGUUUAGACACGGCCGCCACUCGUGACAGAUUUAGCAGUGGUCAACAUGAGGAUCACCCAUGUCUGAGGACCGGGUGUUGAGUUU |  |  | 177 | 631 | 
UAAACUACACAUGAGGAUCACCCAUGUGGCCGAGGACCGGUACGGCCGCCACUCGUGUGUUAAUAAAAGAACUGCAAAGUUCCUU | 295 | 86.1 |  |  | 
GGGUGGUAGGCGGCCGCCACUGAUUUUCAUAUAUAUAUAACAUGAGGAUCACCCAUGUAGAUAUGCAGGACCGGGCCUGUUGUUU | 36.5 | 30.4 |  |  | 
UCUUUUUUCUUUUCUUCUUUCGGUUCUUUUCGAGGACCGGUACGGCCGCCACUCGAAACAUGAGGAUCACCCAUGUUUUGGUUUU |  |  | 11.9 | 17.5 | 
UUUAAAUAGACGGCCGCCACUGGAAUUAAUACAUGAGGAUCACCCAUGUAGAGAGAAUAAUAAUACAGGACCGGGUCUUCAUGAA | 31.4 | 12.5 |  |  | 
GUCCUAAGGUCGGCCGCCACUGUAGAGUGUGAGCCAUCACAUGAGGAUCACCCAUGUUGUUGCUAUAGGACCGGGAUUGUAGGAC |  |  | 12 | 16.4 | 
GUAUUAACAAAAGUUGAUACAGUGGGUGAACGAGGACCGGUACGGCCGCCACUCGGACAUGAGGAUCACCCAUGUCCAUGUGAAA |  |  | 17.2 | 27.2 | 
CUAGAUGGAAACGUCUGGACGCACAAGCGACGAGGACCGGUACGGCCGCCACUCGAAGAGUGGUGGACAUGAGGAUCACCCAUGU | 53.8 | 39.2 |  |  | 
AUAAAAGGGUUAUAUAGAUUUAGGUCCAGUCGAGGACCGGUACGGCCGCCACUCGUACUGAAAUACAUGAGGAUCACCCAUGUUA | 21.8 | 22.7 |  |  | 
UAUAUAUAUCACUAACUGUUCUUGAGGUCUCGAGGACCGGUACGGCCGCCACUCGUGCCGCCUCACAUGAGGAUCACCCAUGUCC |  |  | 53.7 | 57 | 
GGGUGGUAGGCGGCCGCCACUGAUUUUUAUUUAUAGAUGACAUGAGGAUCACCCAUGUAGAUAUGCAGGACCGGGCCUGUUGUUU | 19.3 | 17.8 |  |  | 
CCAUAAGUACCGGUCCUCAGAUCCUCAUGACGAGGACCGGUACGGCCGCCACUCGAAACAUGAGGAUCACCCAUGUAAUAAUAUC |  |  | 30.6 | 24.6 | 
UCGUUUUAGUCGGCCGCCACUGAACUCAUGUUCAACAUGAGGAUCACCCAUGUACCUUAUUUUAACAGGACCGGGACGUAAUAGA |  |  | 123 | 97.5 | 
AUUAAUUGUCGUGAUACCAGACAUACAUGAGGAUCACCCAUGUUAAGUAACAUUUUUUAUGUCCCUUGGCAGCACUUUUUAAUUA |  |  |  |  | apparent Kd [2, 7]: 19.4 nM; apparent Kd [2, 8]: 11.5 nM
AAUAACAUGAGGAUCACCCAUGUAAAAGAUACCAGAGUGAUGAUCCUCCCUUGGCAGCUUAACGCUGAUUGAUUACAAUCAGCGA |  |  |  |  | apparent Kd [2, 7]: 57.6 nM; apparent Kd [2, 8]: 173 nM
UCGACAGUGAACGAUACCAGCGUCACGUGGCCGGUGGUCACAUGAGGAUCACCCAUGUAACGCCCUUGGCAGCGUGCACGUAUCC |  |  |  |  | apparent Kd [2, 9]: 26.1 nM; apparent Kd [2, 10]: 184 nM
GAGCUGAUGUAGAGUGGAUAUCCUUGAGAUACCAGUACAGAAAUGUACCCUUGGCAGCUCUUCUUUACAUGAGGAUCACCCAUGU |  |  |  |  | apparent Kd [2, 9]: 13.1 nM; apparent Kd [2, 10]: 17.5 nM
CGACUACAGCGUGAUACCAGUGACAGAUACCAGUCUAGACAUGAGGAUCACCCAUGUACGCGCCCUUGGCAGCACACUAGAUCGA |  |  |  |  | apparent Kd [2, 7]: 89.4 nM; apparent Kd [2, 8]: 49.9 nM
ACGUCUCGUUUACUCGUGGGUUAGCUCGAUACCAGUAUUCAAACUUACCCUUGGCAGCGACAUGAGGAUCACCCAUGUGCGAAGA |  |  |  |  | apparent Kd [2, 9]: 16.4 nM; apparent Kd [2, 10]: 54.9 nM
CAAACAUGAGGAUCACCCAUGUAAUCAGAUACCAGUGACGAAAGUCACCCUUGGCAGCUGAGUACAUAUUGGCAGAGGUGUUUGA |  |  |  |  | apparent Kd [2, 9]: 67 nM; apparent Kd [2, 10]: 75 nM
